This note sets out measurements from ChEMBL document CHEMBL3407336, “Discovery of 1H-pyrazol-3(2H)-ones as potent and selective inhibitors of protein kinase R-like endoplasmic reticulum kinase (PERK)” (J Med Chem, 2015).

Data set [1] is described as follows: Intrinsic clearance in rat microsomes. Type of data set: ADME, Microsome.
The nature of data set [2]: Volume of distribution at steady state in Sprague-Dawley rat at 1 mg/kg, iv. Type of data set: ADME, organism-based. The arrangement: dose 1 mg/kg, route intravenous. The note with it: in vivo, read-out: Vdss. In outline:
(§1)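 PK in male Sprague-Dawley rats or male CD-1 mice. For iv, 1 mg/kg was given as a DMSO solution. For po, compound was given as a solution in the vehicle and at the dose named in each line, with MsOH-acidified vehicles at pH 2.0.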

Data set [3] can be described thus: Oral bioavailability in Sprague-Dawley rat at 2 mg/kg compound dosed in 1% Tween 80/99% OraPlus. Format: ADME, organism-based. The note with it: in vivo. In outline:
as §1

A short description of data set [4]: Mean residence time in Sprague-Dawley rat at 1 mg/kg, iv. Format: ADME, organism-based. The arrangement: dose 1 mg/kg, route intravenous. The note with it: in vivo. In outline: as §1
The nature of data set [5]: AUC in Sprague-Dawley rat at 2 mg/kg, po compound dosed in 1% Tween 80/99% OraPlus. Type of data set: ADME, organism-based. The arrangement: dose 2 mg/kg, route oral. The note with it: plasma. In outline:
as §1

Data set [6] in a line: Clearance in Sprague-Dawley rat at 1 mg/kg, iv. Type of data set: ADME, organism-based. The arrangement: dose 1 mg/kg, route intravenous. The note with it: in vivo. In a few lines: as §1
Data set [7] in a line: Oral bioavailability in Sprague-Dawley rat at 2.5 mg/kg compound dosed in 1% Tween 80/2% HPMC/97% H2O with MsOH at pH 2. Type of data set: ADME, organism-based. The note with it: in vivo. In outline: as §1
A short description of data set [8]: AUC in Sprague-Dawley rat at 2.5 mg/kg, po compound dosed in 1% Tween 80/2% HPMC/97% H2O with MsOH at pH 2. Type of data set: ADME, organism-based. The arrangement: dose 2.5 mg/kg, route oral. The note with it: plasma. In outline: as §1
Data set [9] can be described thus: AUC in Sprague-Dawley rat at 2.5 mg/kg, po compound dosed in 1% Pluronic F68/1% HPMC/15% Captisol/83% H2O with MsOH at pH 2. Type of data set: ADME, organism-based. The arrangement: dose 2.5 mg/kg, route oral. The note with it: plasma. In a few lines: as §1
Data set [10] in a line: Oral bioavailability in Sprague-Dawley rat at 2.5 mg/kg compound dosed in 1% Pluronic F68/1% HPMC/15% Captisol/83% H2O with MsOH at pH 2. Type of data set: ADME, organism-based. The note with it: in vivo. In outline: as §1
Data set [11] in a line: Oral bioavailability in CD1 mouse at 2.5 mg/kg compound dosed in 1% Pluronic F68/1% HPMC/15% Captisol/83% H2O with MsOH at pH 2. Type of data set: ADME, organism-based. The note with it: in vivo. In outline:
as §1

For data set [12], the system named is Mus musculus. The experiment in a line: Volume of distribution at steady state in CD1 mouse at 1 mg/kg, iv. Format: ADME, organism-based. The arrangement: dose 1 mg/kg, route intravenous. The note with it: in vivo. In outline:
as §1

The test system of data set [13] is Mus musculus. The experiment in a line: Mean residence time in CD1 mouse at 1 mg/kg, iv. Format: ADME, organism-based. The arrangement: dose 1 mg/kg, route intravenous. The note with it: in vivo. In outline:
as §1

The nature of data set [14]: AUC in CD1 mouse at 2.5 mg/kg, po compound dosed in 1% Pluronic F68/1% HPMC/15% Captisol/83% H2O with MsOH at pH 2. Format: ADME, organism-based. The note with it: plasma. The arrangement: dose 2.5 mg/kg, route oral. In outline:
as §1

The structures appear in SMILES notation.

Turning to `CNc1ncc2cc(-c3c(C)ccc(C(=O)c4c(-c5ccccc5)n(C)n(-c5ccccc5)c4=O)c3N)ccc2n1`, the microsomal CLint (usually the capacity of the preparation to metabolise the compound, expressed as a volume cleared per time) in data set [1] was 29 µL/min/mg.

As for `COc1cc2nccc(Oc3ccc(NC(=O)c4c(-c5ccccc5)n(C)n(-c5ccccc5)c4=O)nc3)c2cc1OC`, the Vd in [2] is 0.73 L/kg. Also, in [3], the bioavailability – broadly, the share of a dose that reaches the circulation, judged against a reference dose that is usually intravenous – was 50%. For the same molecule, the MRT (as a rule, the average time that molecules of a dose stay in the body) in data set [4] amounted to 10.4 h. The AUC – broadly, concentration integrated over time – in data set [5] is 20.2 µM·h. In data set [6], the clearance (commonly the volume of plasma or blood freed of the substance per unit of time) was 1.17 mL/min/kg.

For the molecule `CNc1ncc2cc(-c3cc(C(=O)c4c(-c5ccccc5)n(C)n(-c5ccccc5)c4=O)ccc3C)ccc2n1`, the intrinsic metabolic clearance (microsomal CLint) in data set [1] turned out to be 497 µL/min/mg.

Consider `CNc1ncc2cc(-c3cc(C(=O)c4c(-c5ccccc5)n(C)n(-c5ccccc5)c4=O)ccc3N)ccc2n1`, for which the Vd in data set [2] was determined as 0.56 L/kg. The molecule further gave a bioavailability in [7] of 18%. In data set [4], the MRT stood at 0.5 h. In data set [8], this molecule returned an AUC of 0.8 µM·h. In addition, the clearance in [6] is 16.7 mL/min/kg.

Take `CNc1ncc2cc(-c3cc(C(=O)c4c(-c5ccccc5)n(C)n(-c5ccccc5)c4=O)ccc3Cl)ccc2n1`: in data set [1], the microsomal CLint was determined as 167 µL/min/mg.

Turning to `CNc1ncc2c(F)c(-c3c(C)ccc(C(=O)c4c(-c5ccccc5)n(C)n(-c5ccccc5)c4=O)c3N)ccc2n1`, in [2], the Vd came out at 2.2 L/kg. Further, the AUC in data set [9] stood at 3.8 µM·h. For the same molecule, the bioavailability in data set [10] was determined as 48%. This molecule also gave an MRT in data set [4] of 3.9 h. The molecule also showed a clearance in [6] of 9.5 mL/min/kg.

As to `CNc1ncc2c(Cl)c(-c3c(C)ccc(C(=O)c4c(-c5ccccc5)n(C)n(-c5ccccc5)c4=O)c3N)ccc2n1`, the Vd in [2] is 2.7 L/kg. The AUC in data set [9] came to 3.7 µM·h. The bioavailability in [10] is 49%. In addition, in data set [4], the mean residence time MRT turned out to be 5.5 h. In data set [6], the clearance was 8.33 mL/min/kg.

For `Cc1ncc2cc(-c3c(C)ccc(C(=O)c4c(-c5ccccc5)n(C)n(-c5ccccc5)c4=O)c3N)ccc2n1`, the Vd in data set [2] was determined as 2.6 L/kg. Besides, the AUC in [9] came out at 1.2 µM·h. The molecule also showed a bioavailability in data set [10] of 69%. The molecule also registered an MRT in data set [4] of 1.4 h. Further, the clearance in data set [6] was 36.7 mL/min/kg.

As to `Cc1nc2ccc(-c3c(C)ccc(C(=O)c4c(-c5ccccc5)n(C)n(-c5ccccc5)c4=O)c3N)cc2s1`, the Vd in data set [2] was determined as 3.1 L/kg. The same molecule had an AUC in [9] of 0.1 µM·h. This molecule had a bioavailability in data set [10] of 3%. In addition, the MRT in [4] amounted to 2.2 h. The molecule also had a clearance in [6] of 23.3 mL/min/kg.

As for `CNc1nc2ccc(-c3c(C)ccc(C(=O)c4c(-c5ccccc5)n(C)n(-c5ccccc5)c4=O)c3N)cc2s1`, the Vd in data set [2] turned out to be 2 L/kg. Further, the AUC in [9] amounted to 2.5 µM·h. Further, the bioavailability in data set [10] amounted to 35%. Moreover, in [4], the MRT was found to be 3.1 h. Further, the clearance in data set [6] was 10.7 mL/min/kg.

As to `Cc1ccc(C(=O)c2c(-c3ccccc3)n(C)n(-c3ccccc3)c2=O)c(N)c1-c1ccc2nc(N)sc2c1`, the Vd in data set [2] worked out at 6.5 L/kg. This molecule also registered an AUC in data set [9] of 1 µM·h. The same molecule came in with a bioavailability in data set [10] of 67%. For the same molecule, the MRT in data set [4] worked out at 2.2 h. In addition, in data set [6], the clearance is 50 mL/min/kg.

Take `Cc1ccc(C(=O)c2c(-c3ccccc3)n(C)n(-c3ccccc3)c2=O)c(N)c1-c1ccc2nc(C(F)F)sc2c1`: the Vd in data set [2] came out at 5 L/kg. For the same molecule, in [9], the AUC was found to be 3.4 µM·h. The bioavailability in data set [10] was determined as 76%. The same molecule had an MRT in data set [4] of 5.3 h. This molecule also had a clearance in data set [6] of 15.7 mL/min/kg.

As for `Cc1ccc(C(=O)c2c(-c3ccccc3)n(C)n(-c3ccccc3)c2=O)c(N)c1-c1ccc2nc(C(F)(F)F)sc2c1`, the Vd in [2] was 8.1 L/kg. The molecule also returned an AUC in [9] of 3.2 µM·h. This molecule registered a bioavailability in data set [10] of 83%. In data set [4], the MRT came out at 10.8 h. Besides, in [6], the clearance was 12.5 mL/min/kg.

`Cc1ccc2cc(-c3c(C)ccc(C(=O)c4c(-c5ccccc5)n(C)n(-c5ccccc5)c4=O)c3N)ccc2n1`: the bioavailability amounted to 46% in data set [11] and 55% in [10]. Further, the Vd in [2] was 3.6 L/kg. In addition, the AUC is 1.4 µM·h in data set [9] and 8.8 µM·h in [14]. The MRT came to 2.3 h in [4] and 5 h in data set [13]. For the same molecule, in data set [12], the Vdss (usually the apparent volume that relates the amount in the body to the concentration in plasma or blood) came to 1.2 L/kg. The clearance in [6] is 26.7 mL/min/kg.

`Cc1nc(N)c2c(-c3ccc4c(c3)CCN4C(=O)Cc3cc(F)cc(C(F)(F)F)c3)cn(C)c2n1`: the Vd in data set [2] was determined as 1.2 L/kg. This molecule had an exposure (AUC) in data set [9] of 23.6 µM·h. Moreover, in data set [10], the bioavailability is 98%. The molecule also had an MRT in data set [4] of 11.9 h. The molecule also had a clearance in [6] of 1.67 mL/min/kg.
